Tests used:
[1] = tested on: Liver; assay: Intrinsic clearance in B6C3F1 mouse liver microsomes after 30 mins by LC-ESI-MS analysis; format: ADME; conditions: 0.5 h
Outline: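 2'-OH-TCC at 0.2, 0.5, 1, 2, 3, 5, 10 and 50 µM incubated with liver microsomes (alamethicin, MgCl2, saccharolactone, UDPGA; 37 °C), sampled at 5, 10, 15 and 30 min. Samples ≥5 µM diluted 1:9 in ACN; LC-ESI-MS. KM and vmax fitted from rate vs concentration; intrinsic clearance derived from these; mean and SD of three.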

[2] = Drug metabolism in B6C3F1 mouse liver microsomes assessed as N-glucuronide-triclocarban formation incubated for 5 mins prior to UDPGA addition measured after 5 to 30 mins by LC-UV analysis; format: ADME
Outline: (§1)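 Microsomes or UGT Supersomes (5 µg protein) were held 15 min on ice with alamethicin in 100 mM potassium phosphate pH 7.4. TCC was added at 10 µM (2% DMSO) with 10 mM MgCl2 and 10 mM saccharolactone, pre-warmed 5 min at 37 °C, then started with UDPGA. Samples at 5, 10, 15 and 30 min were quenched in ACN. Product was read by LC-UV at 265 nm; rate came from regression over time, three incubations.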

[3] = Inhibition of human recombinant soluble epoxide hydrolase using CMNPC as substrate
[4] = Drug excretion in monkey urine; format: ADME, tissue-based, Macaca mulatta; conditions: rhesus monkey, read-out: Drug excretion
[5] = biological target: T1, UDP-glucuronosyltransferase 1A1 (Homo sapiens, UniProt P22309); assay: Drug metabolism assessed as human UGT1A1-mediated N-glucuronide-triclocarban formation expressed in baculovirus infected insect sf9 cells incubated for 5 mins prior to UDPGA addition measured after 5 to 30 mins by LC-UV analysis; format: ADME; outline: as §1
T1 sequence (P22309 whole entry): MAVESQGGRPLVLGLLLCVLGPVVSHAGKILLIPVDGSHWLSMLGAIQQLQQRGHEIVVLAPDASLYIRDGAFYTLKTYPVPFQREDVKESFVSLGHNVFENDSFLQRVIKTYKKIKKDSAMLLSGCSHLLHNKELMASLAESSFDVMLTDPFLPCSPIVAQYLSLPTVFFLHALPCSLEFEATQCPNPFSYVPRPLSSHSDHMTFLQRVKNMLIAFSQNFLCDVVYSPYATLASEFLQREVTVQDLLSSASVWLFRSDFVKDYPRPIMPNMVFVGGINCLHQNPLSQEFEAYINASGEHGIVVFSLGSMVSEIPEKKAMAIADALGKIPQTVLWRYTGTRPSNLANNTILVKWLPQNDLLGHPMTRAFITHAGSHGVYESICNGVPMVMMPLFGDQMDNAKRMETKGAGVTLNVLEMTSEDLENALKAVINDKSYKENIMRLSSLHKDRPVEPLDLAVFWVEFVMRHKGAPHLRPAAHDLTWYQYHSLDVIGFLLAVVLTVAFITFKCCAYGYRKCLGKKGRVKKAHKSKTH

[6] = biological target: T2, UDP-glucuronosyltransferase 1A10 (Homo sapiens, UniProt Q9HAW8); assay: Drug metabolism assessed as human UGT1A10-mediated N-glucuronide-triclocarban formation expressed in baculovirus infected insect sf9 cells incubated for 5 mins prior to UDPGA addition measured after 5 to 30 mins by LC-UV analysis; format: ADME; outline: as §1
T2 sequence (Q9HAW8 whole entry): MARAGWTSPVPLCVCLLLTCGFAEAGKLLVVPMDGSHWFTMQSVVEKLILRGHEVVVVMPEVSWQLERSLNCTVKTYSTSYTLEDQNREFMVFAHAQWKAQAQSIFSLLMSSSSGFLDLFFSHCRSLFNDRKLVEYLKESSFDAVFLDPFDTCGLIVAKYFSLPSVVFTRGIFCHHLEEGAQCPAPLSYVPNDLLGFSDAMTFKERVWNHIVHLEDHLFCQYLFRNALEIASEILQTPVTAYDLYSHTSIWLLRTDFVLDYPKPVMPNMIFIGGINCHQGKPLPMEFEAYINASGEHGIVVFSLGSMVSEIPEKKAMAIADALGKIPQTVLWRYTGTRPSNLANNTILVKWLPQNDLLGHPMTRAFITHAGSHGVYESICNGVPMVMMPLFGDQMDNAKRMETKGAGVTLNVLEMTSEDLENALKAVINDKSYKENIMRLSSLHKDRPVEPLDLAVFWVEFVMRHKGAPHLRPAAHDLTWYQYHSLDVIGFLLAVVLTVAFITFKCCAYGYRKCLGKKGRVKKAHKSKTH

[7] = tested on: Liver microsome; assay: Drug metabolism in Sprague-Dawley rat liver microsomes assessed as N'-glucuronide-triclocarban formation incubated for 5 mins prior to UDPGA addition measured after 5 to 30 mins by LC-UV analysis; format: ADME; outline: as §1
[8] = Drug excretion in Swiss webster mouse urine assessed as N-glucuronide-triclocarban formation at 5 mg/kg, po by LC-MS analysis; format: ADME, organism-based; design: dose 5 mg/kg, route oral; conditions: in vivo
Outline: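 Mice were housed two per metabolic cage, with blank urine collected over the 24 h before dosing. TCC was given by oral gavage as a 1 mg/mL solution in 20/80 DMSO/PEG400 (v/v) at 5 mg/kg. Urine was collected at 0-24 h and 24-48 h and analysed by online LC-MS. Values are the mean of two independent experiments.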

[9] = Drug excretion in Sprague-Dawley rat urine assessed as N'-glucuronide-triclocarban formation at 1 mg/kg, po by LC-MS analysis; format: ADME, organism-based; design: dose 1 mg/kg, route oral; conditions: in vivo
[10] = biological target: T1, UDP-glucuronosyltransferase 1A1; assay: Drug metabolism assessed as human UGT1A1-mediated N'-glucuronide-triclocarban formation expressed in baculovirus infected insect sf9 cells incubated for 5 mins prior to UDPGA addition measured after 5 to 30 mins by LC-UV analysis; format: ADME; outline: as §1
[11] = biological target: T2, UDP-glucuronosyltransferase 1A10; assay: Drug metabolism assessed as human UGT1A10-mediated N'-glucuronide-triclocarban formation expressed in baculovirus infected insect sf9 cells incubated for 5 mins prior to UDPGA addition measured after 5 to 30 mins by LC-UV analysis; format: ADME; outline: as §1
[12] = biological target: T3, UDP-glucuronosyltransferase 2B17 (Homo sapiens, UniProt O75795); assay: Drug metabolism assessed as human UGT2B17-mediated N'-glucuronide-triclocarban formation expressed in baculovirus infected insect sf9 cells incubated for 5 mins prior to UDPGA addition measured after 5 to 30 mins by LC-UV analysis; format: ADME; outline: as §1
T3 sequence (O75795 whole entry): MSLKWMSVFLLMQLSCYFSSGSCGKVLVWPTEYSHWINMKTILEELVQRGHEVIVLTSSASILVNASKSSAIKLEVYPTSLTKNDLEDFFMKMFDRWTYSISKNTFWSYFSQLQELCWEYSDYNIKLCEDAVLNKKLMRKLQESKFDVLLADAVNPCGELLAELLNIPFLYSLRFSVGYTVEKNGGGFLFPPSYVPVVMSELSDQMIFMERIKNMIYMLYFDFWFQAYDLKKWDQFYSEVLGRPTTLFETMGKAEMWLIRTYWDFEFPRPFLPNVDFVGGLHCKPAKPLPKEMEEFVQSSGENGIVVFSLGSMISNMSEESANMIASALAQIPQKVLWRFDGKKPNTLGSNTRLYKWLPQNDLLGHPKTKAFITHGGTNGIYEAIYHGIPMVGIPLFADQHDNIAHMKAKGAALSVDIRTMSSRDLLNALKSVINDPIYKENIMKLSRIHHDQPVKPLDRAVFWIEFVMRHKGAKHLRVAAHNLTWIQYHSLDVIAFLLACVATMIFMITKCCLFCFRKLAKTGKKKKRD

Structure (SMILES) | CLH [1] | Drug metabolism [2] | IC50 [3] | dose excreted [4] | Drug metabolism [5] | Drug metabolism [6] | Drug metabolism [7] | Drug excretion [8] | Drug excretion [9] | Drug metabolism [10] | Drug metabolism [11] | Drug metabolism [12]
O=C(Nc1ccc(Cl)c(Cl)c1)Nc1ccc(Cl)cc1O | 1450 µL/min/mg |  |  |  |  |  |  |  |  |  |  | 
O=C(Nc1ccc(Cl)cc1)Nc1ccc(Cl)c(Cl)c1 [TRICLOCARBAN] |  | metabolite_not_detected | 0.024 µM | 25% | metabolite_not_detected | metabolite_not_detected | metabolite_not_detected | metabolite_detected | metabolite_not_detected | metabolite_not_detected | metabolite_not_detected | metabolite_not_detected

From ChEMBL document CHEMBL3525967, “In vitro glucuronidation of the antibacterial triclocarban and its oxidative metabolites” (Drug Metab Dispos, 2012)
